Test results: ChEMBL document CHEMBL3271979, “Inhibition of solid tumors by nitrosoureas. 1. Lewis lung carcinoma” (1977)
The source made the active and inactive calls. No cut-off for these calls is given here.

How the values were obtained:
[1] = Antitumor activity against mouse early Lewis lung carcinoma allografted in BDF1 mouse assessed as increase in host life span at 40 mg/kg, ip administered as single dose on 1 or 2 days post-tumor implantation; assay type: functional; settings: route intraperitoneal
Outline: (§1)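 BDF1 mice (C57Blk/6 × DBA/2) implanted sc by trocar with ~40 mg Lewis lung tumor fragments from bacteriologically sterile donor tumors. Single ip dose on day 1 or 2, as a solution or suspension in water (CMC or gum acacia) or saline (HPC or Tween 80). Read-out is […]. Same-dose toxicity controls were run in nontumor-bearing mice.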

[2] = Antitumor activity against mouse advanced Lewis lung carcinoma allografted in BDF1 mouse assessed as increase in host life span at 16 mg/kg, ip administered as single dose on 7th day post-tumor implantation; assay type: functional; settings: route intraperitoneal
Outline: (§2)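 BDF1 mice (C57Blk/6 × DBA/2) implanted sc by trocar with about 40 mg Lewis lung tumor fragments from bacteriologically sterile donors. Advanced-disease groups held tumors of about 400 mg by day 6-7, sized by caliper (w = ab²/2). Single ip injection on day 7, in water or saline vehicle, at or below the LD10 in normal mice. Tumors measured at least twice weekly.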

Mus musculus [3] = test: Antitumor activity against mouse advanced Lewis lung carcinoma allografted in BDF1 mouse assessed as complete regression of established tumor at 37 mg/kg, ip administered as single dose on 7th day post-tumor implantation; assay type: functional, organism-based; parameters: dose 37 mg/kg
Outline: (§3)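 BDF1 mice (C57Blk/6 × DBA/2) implanted sc by trocar with Lewis lung tumor fragments of about 40 mg, taken only from bacteriologically sterile donor tumors. Mice bearing tumors of about 400 mg (day 6-7) were selected. Each received a single ip dose on day 7, at or below the LD10 in normal mice. Groups were of 10 mice. Tumor weight was taken from calipers as w = ab²/2, measured at least twice weekly. Matched non-tumor mice served as toxicity controls.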

[4] = Antitumor activity against mouse early Lewis lung carcinoma allografted in BDF1 mouse assessed as time delay in tumor growth at 60 mg/kg, ip administered as single dose on 1 or 2 days post-tumor implantation; assay type: functional; settings: route intraperitoneal
Outline: (§4)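 BDF1 mice (C57Blk/6 × DBA/2) implanted sc by trocar with ~40 mg Lewis lung tumor fragments from bacteriologically sterile donors. A single ip dose was given on day 1 or 2, as a solution or suspension in water or saline with suspending agent, at ≤0.5 ml. Tumors were measured by caliper at least twice weekly, with weight = ab²/2. Delay was taken as the days for the tumor to reach 1 g.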

[5] = Antitumor activity against mouse advanced Lewis lung carcinoma allografted in BDF1 mouse assessed as increase in host life span at 25 mg/kg, ip administered as single dose on 7th day post-tumor implantation; assay type: functional; settings: route intraperitoneal; outline: as §2
Mus musculus [6] = test: Antitumor activity against mouse advanced Lewis lung carcinoma allografted in ip dosed BDF1 mouse assessed as complete regression of established tumor administered as single dose on day 6 or 7 post-tumor implantation; assay type: functional, organism-based; outline: as §3
Mus musculus [7] = test: Antitumor activity against mouse advanced Lewis lung carcinoma allografted in ip dosed BDF1 mouse assessed as disease cure administered as single dose on day 6 or 7 post-tumor implantation; assay type: functional, organism-based; outline: as §3
[8] = Antitumor activity against mouse early Lewis lung carcinoma allografted in BDF1 mouse assessed as time delay in tumor growth at 40 mg/kg, ip administered as single dose on 1 or 2 days post-tumor implantation; assay type: functional; settings: route intraperitoneal; outline: as §4
[9] = Antitumor activity against mouse early Lewis lung carcinoma allografted in BDF1 mouse assessed as increase in host life span at 26 mg/kg, ip administered as single dose on 1 or 2 days post-tumor implantation; assay type: functional; settings: route intraperitoneal; outline: as §1
[10] = Antitumor activity against mouse advanced Lewis lung carcinoma allografted in BDF1 mouse assessed as increase in host life span at 37 mg/kg, ip administered as single dose on 7th day post-tumor implantation; assay type: functional; settings: route intraperitoneal; outline: as §2
[11] = Antitumor activity against mouse early Lewis lung carcinoma allografted in BDF1 mouse assessed as time delay in tumor growth at 26 mg/kg, ip administered as single dose on 1 or 2 days post-tumor implantation; assay type: functional; settings: route intraperitoneal; outline: as §4
Mus musculus [12] = test: Antitumor activity against mouse advanced Lewis lung carcinoma allografted in BDF1 mouse assessed as disease cure at 16 mg/kg, ip administered as single dose on 7th day post-tumor implantation measured for 80 days post-drug treatment; assay type: functional, organism-based; parameters: dose 16 mg/kg; outline: as §3
Mus musculus [13] = test: Antitumor activity against mouse advanced Lewis lung carcinoma allografted in BDF1 mouse assessed as disease cure at 25 mg/kg, ip administered as single dose on 7th day post-tumor implantation measured for 80 days post-drug treatment; assay type: functional, organism-based; parameters: dose 25 mg/kg; outline: as §3
[14] = Antitumor activity against mouse advanced Lewis lung carcinoma allografted in ip dosed BDF1 mouse assessed as increase in host lifespan administered as single dose on day 6 or 7 post-tumor implantation; assay type: functional
Outline: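 Advanced Lewis lung model: about 40 mg fragments implanted sc by trocar into BDF1 mice, and mice with tumors of about 400 mg (day 6-7) selected. Tumor weight from calipers, w = ab²/2. Agent given as one ip dose in distilled water or physiological saline. Nontumor-bearing mice received matching doses as toxicity controls.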

Mus musculus [15] = test: Antitumor activity against mouse advanced Lewis lung carcinoma allografted in BDF1 mouse assessed as complete regression of established tumor at 25 mg/kg, ip administered as single dose on 7th day post-tumor implantation; assay type: functional, organism-based; parameters: dose 25 mg/kg; outline: as §3
Mus musculus [16] = test: Antitumor activity against mouse advanced Lewis lung carcinoma allografted in BDF1 mouse assessed as disease cure at 37 mg/kg, ip administered as single dose on 7th day post-tumor implantation measured for 80 days post-drug treatment; assay type: functional, organism-based; parameters: dose 37 mg/kg; outline: as §3
Mus musculus [17] = test: Antitumor activity against mouse advanced Lewis lung carcinoma allografted in BDF1 mouse assessed as complete regression of established tumor at 16 mg/kg, ip administered as single dose on 7th day post-tumor implantation; assay type: functional, organism-based; parameters: dose 16 mg/kg; outline: as §3
[18] = Antitumor activity against mouse early Lewis lung carcinoma allografted in BDF1 mouse assessed as increase in host life span at 60 mg/kg, ip administered as single dose on 1 or 2 days post-tumor implantation; assay type: functional; settings: route intraperitoneal; outline: as §1
[19] = Antitumor activity against mouse early Lewis lung carcinoma allografted in ip dosed BDF1 mouse assessed as disease cure administered as single dose on 1 or 2 days post-tumor implantation measured for 80 days post-drug treatment; assay type: functional
Outline: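 BDF1 mice implanted sc by trocar with ~40 mg Lewis lung fragments from sterile donor tumors. A single ip dose was given on day 1 or 2 after implant, in water or saline vehicle. Cures were scored in animals observed for at least 80 days after treatment. Drug-toxicity controls were matched non-tumor-bearing mice monitored for body weight and deaths.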

Mus musculus [20] = test: Antitumor activity against mouse advanced Lewis lung carcinoma allografted in BDF1 mouse assessed as disease cure at 55 mg/kg, ip administered as single dose on 7th day post-tumor implantation measured for 80 days post-drug treatment; assay type: functional, organism-based; parameters: dose 55 mg/kg; outline: as §3
[21] = Antitumor activity against mouse early Lewis lung carcinoma allografted in BDF1 mouse assessed as increase in host life span at 38 mg/kg, ip administered as single dose on 1 or 2 days post-tumor implantation; assay type: functional; settings: route intraperitoneal; outline: as §1
Mus musculus [22] = test: Antitumor activity against mouse advanced Lewis lung carcinoma allografted in BDF1 mouse assessed as complete regression of established tumor at 55 mg/kg, ip administered as single dose on 7th day post-tumor implantation; assay type: functional, organism-based; parameters: dose 55 mg/kg; outline: as §3
[23] = Antitumor activity against mouse early Lewis lung carcinoma allografted in BDF1 mouse assessed as increase in host life span at 57 mg/kg, ip administered as single dose on 1 or 2 days post-tumor implantation; assay type: functional; settings: route intraperitoneal; outline: as §1
[24] = Antitumor activity against mouse early Lewis lung carcinoma allografted in BDF1 mouse assessed as time delay in tumor growth at 38 mg/kg, ip administered as single dose on 1 or 2 days post-tumor implantation; assay type: functional; settings: route intraperitoneal; outline: as §4
[25] = Ratio of ED50 for antitumor activity against mouse L1210 cells allografted in ip dosed mouse to LD10 for mouse
[26] = Antitumor activity against mouse advanced Lewis lung carcinoma allografted in BDF1 mouse assessed as increase in host life span at 55 mg/kg, ip administered as single dose on 7th day post-tumor implantation; assay type: functional; settings: route intraperitoneal; outline: as §2
[27] = Antitumor activity against mouse early Lewis lung carcinoma allografted in BDF1 mouse assessed as time delay in tumor growth at 57 mg/kg, ip administered as single dose on 1 or 2 days post-tumor implantation; assay type: functional; settings: route intraperitoneal; outline: as §4
Mus musculus [28] = test: Antitumor activity against mouse advanced Lewis lung carcinoma allografted in BDF1 mouse assessed as complete regression of established tumor at 12 mg/kg, ip administered as single dose on 7th day post-tumor implantation; assay type: functional, organism-based; parameters: dose 12 mg/kg; outline: as §3
Mus musculus [29] = test: Antitumor activity against mouse advanced Lewis lung carcinoma allografted in BDF1 mouse assessed as disease cure at 18 mg/kg, ip administered as single dose on 7th day post-tumor implantation measured for 80 days post-drug treatment; assay type: functional, organism-based; parameters: dose 18 mg/kg; outline: as §3
Mus musculus [30] = test: Antitumor activity against mouse advanced Lewis lung carcinoma allografted in BDF1 mouse assessed as complete regression of established tumor at 18 mg/kg, ip administered as single dose on 7th day post-tumor implantation; assay type: functional, organism-based; parameters: dose 18 mg/kg; outline: as §3
[31] = Antitumor activity against mouse advanced Lewis lung carcinoma allografted in BDF1 mouse assessed as increase in host life span at 18 mg/kg, ip administered as single dose on 7th day post-tumor implantation; assay type: functional; settings: route intraperitoneal; outline: as §2
[32] = Antitumor activity against mouse advanced Lewis lung carcinoma allografted in BDF1 mouse assessed as increase in host life span at 12 mg/kg, ip administered as single dose on 7th day post-tumor implantation; assay type: functional; settings: route intraperitoneal; outline: as §2
L1210 = test: Antitumor activity against mouse L1210 cells allografted in ip dosed mouse assessed as disease cure administered as single dose; assay type: functional, organism-based
Mus musculus [33] = test: Antitumor activity against mouse advanced Lewis lung carcinoma allografted in BDF1 mouse assessed as disease cure at 12 mg/kg, ip administered as single dose on 7th day post-tumor implantation measured for 80 days post-drug treatment; assay type: functional, organism-based; parameters: dose 12 mg/kg; outline: as §3

Structure (SMILES): CO[C@H]1CC[C@H](NC(=O)N(CCCl)N=O)CC1
- ILS at 40 mg/kg [1]: 0%
- ILS at 16 mg/kg [2]: 20%
- inhibition (Mus musculus [3]): inactive
- Time [4]: 9.5 days
- ILS at 25 mg/kg [5]: 29%
- inhibition (Mus musculus [6]): inactive
- Activity (Mus musculus [7]): inactive
- Time [8]: 2 days
- ILS at 26 mg/kg [9]: 18%
- ILS at 37 mg/kg [10]: 29%
- Time [11]: 0 days
- Activity (Mus musculus [12]): inactive
- Activity (Mus musculus [13]): inactive
- ILS [14]: >25%
- inhibition (Mus musculus [15]): inactive
- Activity (Mus musculus [16]): inactive
- inhibition (Mus musculus [17]): inactive
- ILS at 60 mg/kg [18]: 18%

Structure (SMILES): O=NN(CCCl)C(=O)N[C@H]1CCCC[C@@H]1Cl (relative stereo)
- Activity [19]: 10%
- Activity (Mus musculus [20]): inactive
- inhibition (Mus musculus [6]): inactive
- Activity (Mus musculus [7]): inactive
- ILS [14]: >25%
- ILS at 38 mg/kg [21]: 43%
- inhibition (Mus musculus [22]): inactive
- ILS at 57 mg/kg [23]: 38%
- Time [24]: 3.3 days
- Ratio [25]: 0.6
- ILS at 55 mg/kg [26]: 18%
- Time [27]: 2.5 days

Structure (SMILES): CC(=O)OC[C@H]1CC[C@H](NC(=O)N(CCCl)N=O)CC1
- Activity [19]: 10%
- inhibition (Mus musculus [28]): inactive
- Activity (Mus musculus [29]): inactive
- inhibition (Mus musculus [30]): inactive
- inhibition (Mus musculus [6]): inactive
- Activity (Mus musculus [7]): inactive
- ILS at 18 mg/kg [31]: 65%
- ILS [14]: >25%
- ILS at 12 mg/kg [32]: 26%
- Activity (L1210): inactive
- Activity (Mus musculus [33]): inactive
